Drawing on ChEMBL document CHEMBL2203154, “Synthesis, characterization and biological studies of diosgenyl analogues” (Bioorg Med Chem Lett, 2012), this text covers IC50 and inhibition in vivo for 12 compounds.

One assay deals with HepG2. Description: Cytotoxicity against human HepG2 cells after 48 hrs by MTT assay. The assay is classed as functional, cell-based. As to conditions: HepG2, 48 h. In outline: (§1)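 MTT assay on tumor cells exposed to compound for 48 h. IC50 is the concentration (μM) that inhibits growth by 50% relative to untreated cells. Values are means of at least 3 independent assays per compound.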
(In general: Tetrazolium dyes change colour on reduction, which living cells bring about.)

Assay [1] is described as follows: Cytotoxicity against mouse C26 cells after 48 hrs by MTT assay. The assay is classed as functional, cell-based. Conditions: C26, 48 h. In outline: as §1
Assay [2] deals with Mus musculus. Put plainly: Antiinflammatory activity in Kunming mouse assessed as inhibition of xylene-induced ear edema at 100 mg/kg, po administered for 3 days followed by xylene-challenge at 2 hrs post-last dose measured after 1 hr relative to vehicle-treated control. It is filed as functional. The gist of the method: (§2)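 Oral gavage in mice, test compounds suspended in 0.5% CMC at 100 mg/kg; aspirin group at 50 mg/kg. Ear edema induced with xylene; inhibition calculated versus the CMC vehicle group. Ten animals per group; data as mean ± SD, with significance versus CMC at p<0.05 or p<0.01.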

A further assay deals with MDA-MB-231. Description: Cytotoxicity against human MDA-MB-231 cells after 48 hrs by MTT assay. The assay is classed as functional, cell-based. Conditions: MDA-MB-231, 48 h. The gist of the method:
as §1

In assay [3] the test system is Mus musculus. Put plainly: Antiinflammatory activity in Kunming mouse assessed as inhibition of xylene-induced ear edema at 50 mg/kg, po administered for 3 days followed by xylene-challenge at 2 hrs post-last dose measured after 1 hr relative to vehicle-treated control. It is filed as functional. The gist of the method: as §2

SMILES strings stand for the structures.

With `CC(=O)Oc1ccccc1C(=O)O[C@H]1CC[C@@]2(C)C(=CC[C@H]3[C@@H]4C[C@@H]5O[C@]6(CC[C@@H](C)CO6)[C@@H](C)[C@@H]5[C@@]4(C)CC[C@@H]32)C1`, the half-maximal inhibitory concentration (IC50) (in the assay on HepG2; in assay [1]; in the assay with MDA-MB-231) was greater than 50 µM each time. Besides, the inhibition in vivo (in general, the change of the read-out against control, counted positive when it falls) at 100 mg/kg in the assay on Mus musculus [2] was 46.5%.

Regarding `C[C@@H]1CC[C@@]2(OC1)O[C@H]1C[C@H]3[C@@H]4CC=C5C[C@@H](O)CC[C@]5(C)[C@H]4CC[C@]3(C)[C@H]1[C@@H]2C` [DISOGENIN], the half-maximal inhibitory concentration (IC50) (in the assay with HepG2; in assay [1]; in the assay on MDA-MB-231) was greater than 50 µM each time. The inhibition in vivo at 100 mg/kg in the assay on Mus musculus [2] stood at 32.2%.

In the case of `C[C@@H]1CC[C@@]2(OC1)O[C@H]1C[C@H]3[C@@H]4CC=C5C[C@@H](OC(=O)CC[C@@H](NC(=O)c6ccccc6O)C(=O)O[C@H]6CC[C@@]7(C)C(=CC[C@H]8[C@@H]9C[C@@H]%10O[C@]%11(CC[C@@H](C)CO%11)[C@@H](C)[C@@H]%10[C@@]9(C)CC[C@@H]87)C6)CC[C@]5(C)[C@H]4CC[C@]3(C)[C@H]1[C@@H]2C`, the half-maximal inhibitory concentration (IC50) (in the assay with HepG2; in assay [1]; in the assay with MDA-MB-231) was greater than 50 µM in each case. In the assay on Mus musculus [2], the inhibition in vivo at 100 mg/kg was found to be 30.1%.

For the compound `C[C@@H]1CC[C@@]2(OC1)O[C@H]1C[C@H]3[C@@H]4CC=C5C[C@@H](OC(=O)[C@H](C)N)CC[C@]5(C)[C@H]4CC[C@]3(C)[C@H]1[C@@H]2C`, the IC50 (in the assay with HepG2; in assay [1]; in the assay on MDA-MB-231) was greater than 50 µM throughout. In the assay on Mus musculus [2], the inhibition in vivo at 100 mg/kg is 28.6%.

Take `CC(=O)Oc1ccccc1C(=O)NCC(=O)O[C@H]1CC[C@@]2(C)C(=CC[C@H]3[C@@H]4C[C@@H]5O[C@]6(CC[C@@H](C)CO6)[C@@H](C)[C@@H]5[C@@]4(C)CC[C@@H]32)C1`: the half-maximal inhibitory concentration (IC50) (in the assay with HepG2; in assay [1]; in the assay on MDA-MB-231) was greater than 50 µM each time. The inhibition in vivo at 100 mg/kg with Mus musculus [2] stood at 39.1%.

For `C[C@@H]1CC[C@@]2(OC1)O[C@H]1C[C@H]3[C@@H]4CC=C5C[C@@H](OC(=O)[C@H](C)NC(=O)c6ccccc6O)CC[C@]5(C)[C@H]4CC[C@]3(C)[C@H]1[C@@H]2C`, the IC50 (in the assay with HepG2; in assay [1]; in the assay with MDA-MB-231) was greater than 50 µM in each case. Moreover, in the assay with Mus musculus [2], the inhibition in vivo at 100 mg/kg was found to be 35.8%.

On to `C[C@@H]1CC[C@@]2(OC1)O[C@H]1C[C@H]3[C@@H]4CC=C5C[C@@H](O[C@@H]6O[C@H](CO)[C@@H](O[C@@H]7O[C@H](CO)[C@@H](O)[C@H](O)[C@H]7O)[C@H](O)[C@H]6O[C@@H]6O[C@@H](C)[C@H](O)[C@@H](O)[C@H]6O)CC[C@]5(C)[C@H]4CC[C@]3(C)[C@H]1[C@@H]2C` [DELTONIN], for which the IC50 (as a rule, the concentration at which inhibition is half-maximal) was 7.66 µM in the assay on HepG2, 1.22 µM in assay [1] and 1.58 µM in the assay with MDA-MB-231.

For the compound `C[C@@H]1CC[C@@]2(OC1)O[C@H]1C[C@H]3[C@@H]4CC=C5C[C@@H](OC(=O)CCCCCNC(=O)c6ccccc6O)CC[C@]5(C)[C@H]4CC[C@]3(C)[C@H]1[C@@H]2C`, the IC50 (with HepG2; in assay [1]; in the assay on MDA-MB-231) was greater than 50 µM in each case. Besides, in the assay with Mus musculus [2], the inhibition in vivo at 100 mg/kg was determined as 42.6%.

Turning to `C[C@@H]1CC[C@@]2(OC1)O[C@H]1C[C@H]3[C@@H]4CC=C5C[C@@H](OC(=O)CN)CC[C@]5(C)[C@H]4CC[C@]3(C)[C@H]1[C@@H]2C` [GLYCINE DIOSGENYL ESTER], the half-inhibitory concentration (IC50) is greater than 50 µM with HepG2, greater than 50 µM in assay [1] and 48.2 µM in the assay on MDA-MB-231. In addition, the inhibition in vivo at 100 mg/kg with Mus musculus [2] amounted to 30.6%.

As for `C[C@@H]1CC[C@@]2(OC1)O[C@H]1C[C@H]3[C@@H]4CC=C5C[C@@H](OC(=O)CCCCCN)CC[C@]5(C)[C@H]4CC[C@]3(C)[C@H]1[C@@H]2C`, the results for the concentration for half-maximal inhibition (IC50) (with HepG2; in assay [1]; with MDA-MB-231) were 14.6 µM, 4.7 µM and 7.6 µM, respectively. Further, in the assay on Mus musculus [2], the inhibition in vivo at 100 mg/kg was 38.6%.

Take `C[C@@H]1CC[C@@]2(OC1)O[C@H]1C[C@H]3[C@@H]4CC=C5C[C@@H](OC(=O)CC[C@@H](N)C(=O)O[C@H]6CC[C@@]7(C)C(=CC[C@H]8[C@@H]9C[C@@H]%10O[C@]%11(CC[C@@H](C)CO%11)[C@@H](C)[C@@H]%10[C@@]9(C)CC[C@@H]87)C6)CC[C@]5(C)[C@H]4CC[C@]3(C)[C@H]1[C@@H]2C`: the concentration for half-maximal inhibition (IC50) (with HepG2; in assay [1]; in the assay with MDA-MB-231) was greater than 50 µM throughout. In addition, the inhibition in vivo at 100 mg/kg with Mus musculus [2] was 19.1%.

For `CC(=O)Oc1ccccc1C(=O)O` [ASPIRIN], the inhibition in vivo at 50 mg/kg in the assay on Mus musculus [3] worked out at 31.9%.
